Measurements published in ChEMBL document CHEMBL5303300, “EUbOPEN Chemogenomics Library - Multiplex” (2023).
Where “and” joins values, the source holds several entries; their conditions need not be identical. Equal values may be shown once.

Tested on: U2OS
Assay: Multiplex assay against U2OS
Assay type: toxicity, cell-based
Settings: human, number of replicates 2
How it was run: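 Compound was added to live cells that had been stained at seeding with Hoechst33342, BioTracker Green Microtubule Cytoskeleton Dye, MitoTracker Red and Annexin V Alexa Fluor 680, and imaging followed on a CQ1 microscope at 37°C and 5% CO2. CellPathfinder machine-learning gating divided cells into Hoechst high-intensity objects or normal cells, normal cells into healthy, pyknosed or fragmented nuclei, and pyknosed cells into mitotic or apoptotic. Tubulin, mitochondrial-mass and membrane-permeability phenotypes are per cents of healthy-nucleus cells.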

[1] = 12 h, 1 µM, compound concentration 1 uM
[2] = 12 h, 10 µM, compound concentration 10 uM
[3] = 24 h, 1 µM, compound concentration 1 uM
[4] = 24 h, 10 µM, compound concentration 10 uM
[5] = 48 h, 1 µM, compound concentration 1 uM
[6] = 48 h, 10 µM, compound concentration 10 uM

With `Cn1ncc(NC(=O)c2nc(-c3c(F)cccc3F)sc2N)c1N1CC[C@@H](N)[C@H](F)CC1` the “Population Apoptotic (%)” value [1] was 55% and 77%, the “Population Healthy Nuclei (%)” value [1] was 46% and 79% and the “Population Hoechst High Intensity Objects (%)” value [1] was 0%. For the same compound, the “Population Mitochondria Different-Phenotype (%)” value [1] was 0%, the “Population Normal (%)” value [1] was 100% and the “Population Pyknosed Nuclei (%)” value [1] was 19%. For the same compound, the “Population Tubulin-Different-Phenotype (%)” value [1] was 50% and 77%, the “Population Apoptotic (%)” value [2] was 73% and 69% and the “Population Healthy Nuclei (%)” value [2] was 22% and 53%. The “Population Hoechst High Intensity Objects (%)” value [2] was 0%, the “Population Mitochondria Different-Phenotype (%)” value [2] was 0% and 18% and the “Population Normal (%)” value [2] was 98% and 99%. The “Population Pyknosed Nuclei (%)” value [2] was 44% and 24%, the “Population Tubulin-Different-Phenotype (%)” value [2] was 38% and 39% and the “Population Apoptotic (%)” value [3] was 50% and 89%. The “Population Healthy Nuclei (%)” value [3] was 48% and 85%, the “Population Hoechst High Intensity Objects (%)” value [3] was 0% and the “Population Mitochondria Different-Phenotype (%)” value [3] was 8%. The “Population Normal (%)” value [3] was 100% and 99%, the “Population Pyknosed Nuclei (%)” value [3] was 16% and 7% and the “Population Tubulin-Different-Phenotype (%)” value [3] was 62% and 80%. For the same compound, the “Population Apoptotic (%)” value [4] was 90% and 86%, the “Population Mitochondria Different-Phenotype (%)” value [4] was 33% and the “Population Normal (%)” value [4] was 98% and 100%. For the same compound, the “Population Pyknosed Nuclei (%)” value [4] was 49% and 31%, the “Population Tubulin-Different-Phenotype (%)” value [4] was 33% and 56% and the “Total Cell Count” value [4] was 64 and 190. For the same compound, the “Population Apoptotic (%)” value [5] was 84% and 66%, the “Population Healthy Nuclei (%)” value [5] was 90% and 65% and the “Population Hoechst High Intensity Objects (%)” value [5] was 0%. For the same compound, the “Population Mitochondria Different-Phenotype (%)” value [5] was 7%, the “Population Normal (%)” value [5] was 100% and the “Population Pyknosed Nuclei (%)” value [5] was 5%. The “Population Tubulin-Different-Phenotype (%)” value [5] was 84% and 49%, the “Population Apoptotic (%)” value [6] was 96% and 93% and the “Population Healthy Nuclei (%)” value [6] was 21% and 44%. The “Population Hoechst High Intensity Objects (%)” value [6] was 0%, the “Population Mitochondria Different-Phenotype (%)” value [6] was 25% and 19% and the “Population Normal (%)” value [6] was 100%. The “Population Pyknosed Nuclei (%)” value [6] was 53% and 36% and the “Population Tubulin-Different-Phenotype (%)” value [6] was 41% and 57%.

`CNC(=O)c1c(F)cccc1Nc1nc(Nc2cc3c(cc2OC)CCN3C(=O)CN(C)C)nc2[nH]ccc12` was tested, and the “Population Apoptotic (%)” value [1] was 57% and 62%, the “Population Healthy Nuclei (%)” value [1] was 60% and 80% and the “Population Hoechst High Intensity Objects (%)” value [1] was 0%. The “Population Membrane Permeable-Phenotype (%)” value [1] was 0% and 7%, the “Population Mitochondria Different-Phenotype (%)” value [1] was 0% and 8% and the “Population Mitotic Cells (%)” value [1] was 42% and 37%. The “Population Normal (%)” value [1] was 100%, the “Population Pyknosed Nuclei (%)” value [1] was 13% and 15% and the “Population Tubulin-Different-Phenotype (%)” value [1] was 80% and 46%. The “Population Apoptotic (%)” value [2] was 46% and 60%, the “Population Healthy Nuclei (%)” value [2] was 33% and 35% and the “Population Hoechst High Intensity Objects (%)” value [2] was 0% and 2%. For the same compound, the “Population Mitotic Cells (%)” value [2] was 53% and 39%, the “Population Normal (%)” value [2] was 100% and 97% and the “Population Tubulin-Different-Phenotype (%)” value [2] was 57% and 75%. For the same compound, the “Total Cell Count” value [2] was 815 and 281, the “Population Apoptotic (%)” value [3] was 46% and 59% and the “Population Healthy Nuclei (%)” value [3] was 55% and 80%. The “Population Hoechst High Intensity Objects (%)” value [3] was 0%, the “Population Membrane Permeable-Phenotype (%)” value [3] was 0% and 3% and the “Population Mitochondria Different-Phenotype (%)” value [3] was 0% and 7%. The “Population Mitotic Cells (%)” value [3] was 53% and 40%, the “Population Normal (%)” value [3] was 100% and the “Population Pyknosed Nuclei (%)” value [3] was 25% and 15%. For the same compound, the “Population Tubulin-Different-Phenotype (%)” value [3] was 87% and 50%, the “Population Apoptotic (%)” value [4] was 72% and 83% and the “Population Healthy Nuclei (%)” value [4] was 32% and 23%. For the same compound, the “Population Hoechst High Intensity Objects (%)” value [4] was 0% and 1%, the “Population Mitotic Cells (%)” value [4] was 27% and 16% and the “Population Normal (%)” value [4] was 100% and 98%. The “Population Tubulin-Different-Phenotype (%)” value [4] was 62% and 78%, the “Population Apoptotic (%)” value [5] was 72% and 78% and the “Population Healthy Nuclei (%)” value [5] was 61% and 82%. For the same compound, the “Population Hoechst High Intensity Objects (%)” value [5] was 1% and 0%, the “Population Membrane Permeable-Phenotype (%)” value [5] was 2% and 4% and the “Population Mitochondria Different-Phenotype (%)” value [5] was 2% and 5%. The “Population Mitotic Cells (%)” value [5] was 27% and 22%, the “Population Normal (%)” value [5] was 98% and 100% and the “Population Pyknosed Nuclei (%)” value [5] was 23% and 14%. For the same compound, the “Population Tubulin-Different-Phenotype (%)” value [5] was 91% and 62%, the “Population Apoptotic (%)” value [6] was 95% and 94% and the “Population Hoechst High Intensity Objects (%)” value [6] was 0% and 1%. The “Population Mitotic Cells (%)” value [6] was 4% and 5%, the “Population Normal (%)” value [6] was 100% and 98% and the “Population Tubulin-Different-Phenotype (%)” value [6] was 64% and 80%.

In the case of `CCN1CCN(Cc2ccc(C(=O)Nc3ccc(C)c(Oc4ccc5c(c4)CC(=O)N5)c3)cc2C(F)(F)F)CC1.Cl.Cl`, the “Population Apoptotic (%)” value [1] is reported as 50%, the “Population Healthy Nuclei (%)” value [1] is reported as 82% and 64% and the “Population Hoechst High Intensity Objects (%)” value [1] is reported as 0% and 3%. The “Population Membrane Permeable-Phenotype (%)” value [1] was 0%, the “Population Mitochondria Different-Phenotype (%)” value [1] was 4% and 0% and the “Population Mitotic Cells (%)” value [1] was 50%. The “Population Normal (%)” value [1] was 100% and 96%, the “Population Pyknosed Nuclei (%)” value [1] was 12% and 19% and the “Population Tubulin-Different-Phenotype (%)” value [1] was 60% and 40%. The “Population Apoptotic (%)” value [2] was 42% and 45%, the “Population Fragmented Nuclei (%)” value [2] was 15% and 8% and the “Population Healthy Nuclei (%)” value [2] was 57% and 69%. For the same compound, the “Population Hoechst High Intensity Objects (%)” value [2] was 1% and 0%, the “Population Membrane Permeable-Phenotype (%)” value [2] was 33% and 14% and the “Population Mitochondria Different-Phenotype (%)” value [2] was 46%. The “Population Mitotic Cells (%)” value [2] was 57% and 54%, the “Population Normal (%)” value [2] was 98% and 100% and the “Population Pyknosed Nuclei (%)” value [2] was 26% and 22%. For the same compound, the “Population Tubulin-Different-Phenotype (%)” value [2] was 83% and 81%, the “Population Apoptotic (%)” value [3] was 66% and 63% and the “Population Fragmented Nuclei (%)” value [3] was 5% and 2%. The “Population Healthy Nuclei (%)” value [3] was 71% and 81%, the “Population Hoechst High Intensity Objects (%)” value [3] was 2% and 0% and the “Population Membrane Permeable-Phenotype (%)” value [3] was 0%. For the same compound, the “Population Mitochondria Different-Phenotype (%)” value [3] was 7% and 3%, the “Population Mitotic Cells (%)” value [3] was 33% and 36% and the “Population Normal (%)” value [3] was 97% and 100%. The “Population Pyknosed Nuclei (%)” value [3] was 23% and 15%, the “Population Tubulin-Different-Phenotype (%)” value [3] was 51% and 64% and the “Population Apoptotic (%)” value [4] was 65% and 64%. The “Population Fragmented Nuclei (%)” value [4] was 12% and 8%, the “Population Healthy Nuclei (%)” value [4] was 54% and 64% and the “Population Hoechst High Intensity Objects (%)” value [4] was 0%. For the same compound, the “Population Membrane Permeable-Phenotype (%)” value [4] was 29% and 26%, the “Population Mitochondria Different-Phenotype (%)” value [4] was 76% and 74% and the “Population Mitotic Cells (%)” value [4] was 35%. For the same compound, the “Population Normal (%)” value [4] was 100%, the “Population Pyknosed Nuclei (%)” value [4] was 32% and 27% and the “Population Tubulin-Different-Phenotype (%)” value [4] was 61% and 86%. For the same compound, the “Population Apoptotic (%)” value [5] was 78% and 66%, the “Population Fragmented Nuclei (%)” value [5] was 4% and 1% and the “Population Healthy Nuclei (%)” value [5] was 72% and 85%. For the same compound, the “Population Hoechst High Intensity Objects (%)” value [5] was 1% and 0%, the “Population Membrane Permeable-Phenotype (%)” value [5] was 4% and 1% and the “Population Mitochondria Different-Phenotype (%)” value [5] was 2% and 1%. For the same compound, the “Population Mitotic Cells (%)” value [5] was 21% and 33%, the “Population Normal (%)” value [5] was 98% and 99% and the “Population Pyknosed Nuclei (%)” value [5] was 22% and 13%. For the same compound, the “Population Tubulin-Different-Phenotype (%)” value [5] was 59% and 70%, the “Population Apoptotic (%)” value [6] was 83% and 80% and the “Population Fragmented Nuclei (%)” value [6] was 9% and 10%. The “Population Healthy Nuclei (%)” value [6] was 29% and 49%, the “Population Hoechst High Intensity Objects (%)” value [6] was 1% and 0% and the “Population Membrane Permeable-Phenotype (%)” value [6] was 66% and 31%. The “Population Mitochondria Different-Phenotype (%)” value [6] was 60% and 81%, the “Population Mitotic Cells (%)” value [6] was 16% and 19% and the “Population Normal (%)” value [6] was 98% and 99%. For the same compound, the “Population Pyknosed Nuclei (%)” value [6] was 60% and 40% and the “Population Tubulin-Different-Phenotype (%)” value [6] was 80% and 81%.
